Activity calls are given as the source filed them.
Legend:
[1] = test system: Rattus norvegicus; test: Antihypertensive activity in spontaneously hypertensive rats tested at 100 mg/kg po/day for 2 days; assay type: functional, organism-based; design: dose 100 mg/kg
Method in brief: (§1)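 Male 16-week-old Okamoto SHR (mean arterial pressure about 170 mmHg), 1-3 rats per compound. Given by gavage in 2% preboiled starch (50 mg/mL), 100 mg/kg or less, with 0.9% NaCl load (25 mL/kg). Second dose without saline 24 h later. Mean arterial pressure measured 28 h after first dose. Active if ≤116 mmHg in one rat or mean ≤122 mmHg in two.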

[2] = biological target: T1, Thromboxane-A synthase (Rattus norvegicus) (UniProt P49430); test: Inhibitory activity for thromboxane synthetase determined by TXB2 levels in platelets from spontaneously hypertensive rats.; design: concentration or dose not given beside the values; details: concentration not given here
T1 sequence (whole entry): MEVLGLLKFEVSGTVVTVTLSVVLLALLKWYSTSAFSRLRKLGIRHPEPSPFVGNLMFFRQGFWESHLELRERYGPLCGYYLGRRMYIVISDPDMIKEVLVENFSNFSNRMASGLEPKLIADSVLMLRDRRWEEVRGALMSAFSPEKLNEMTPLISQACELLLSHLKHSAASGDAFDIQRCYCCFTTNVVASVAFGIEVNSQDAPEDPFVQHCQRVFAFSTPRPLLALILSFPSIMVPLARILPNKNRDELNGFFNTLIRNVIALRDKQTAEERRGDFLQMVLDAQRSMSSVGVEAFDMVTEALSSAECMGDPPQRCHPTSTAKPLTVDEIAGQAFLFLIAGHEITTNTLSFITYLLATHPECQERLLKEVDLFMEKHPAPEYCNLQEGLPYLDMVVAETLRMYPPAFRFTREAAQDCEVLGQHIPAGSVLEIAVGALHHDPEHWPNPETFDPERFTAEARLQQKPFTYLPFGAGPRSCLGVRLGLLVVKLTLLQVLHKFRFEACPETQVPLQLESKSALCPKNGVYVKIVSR
Method in brief: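 Washed SHR platelets in oxygenated Krebs phosphate buffer, pH 7.4, 4.5-6.0 × 10^4/μL, incubated with vehicle or drug for 10 min at 37 °C. Stopped with ice and citric acid. Supernatant TXB2 measured by RIA; TXB2 in boiled controls subtracted; % inhibition calculated. IC50 read graphically from % inhibition vs log concentration; single-point screen at 10^-4 M.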

[3] = test system: Rattus norvegicus; test: Antihypertensive activity in spontaneously hypertensive rats at 100 mg/kg po/day for 2 days; assay type: functional, organism-based; design: dose 100 mg/kg; method in brief: as §1

SMILES	Activity [1]	inhibition [2]	Activity [3]
CN(C)c1ccc(C(=O)NCCCn2ccnc2)cc1	inactive	93%	–
O=C(NCCCn1cncn1)c1cccc(Br)c1	inactive	85%	–
O=C(Cc1cccc(Cl)c1)NCCCn1ccnc1	–	75%	Active
Cc1nccn1CCCNC(=O)c1ccc(Cl)c(Cl)c1	inactive	82%	–
Cc1nccn1CCCNC(=O)c1cccc(C(F)(F)F)c1	inactive	75%	–
COc1ccc(C(=O)NCCCn2cncn2)cc1	inactive	70%	–
O=C(COc1ccccc1)NCCCn1ccnc1	inactive	86%	–
O=C(NCCCn1cncn1)c1cccc(C(F)(F)F)c1	inactive	71%	–
Cc1ccc(C(=O)NCCCn2ccnc2)cc1	inactive	83%	–
O=C(CCc1ccccc1)NCCCn1ccnc1	inactive	64%	–
CC(C)(C)c1ccc(C(=O)NCCCn2cncn2)cc1	inactive	86%	–
CC(CNC(=O)c1ccc(Cl)c(Cl)c1)Cn1ccnc1 (configuration not stated)	inactive	86%	–
Cc1nccn1CCCNC(=O)c1cccc(Cl)c1	inactive	59%	–
O=C(NCCCCn1cncn1)c1ccccc1-c1ccccc1	inactive	89%	–
COc1cc(C(=O)NCCCn2cncn2)cc(OC)c1OC	inactive	64%	–
O=C(NCCCn1cncn1)c1cccc(F)c1	inactive	82%	–
CNc1ccccc1C(=O)NCCCn1ccnc1	inactive	57%	–
O=C(NCCCn1ccnc1)C(=O)c1ccccc1	inactive	80%	–
Cc1cn(CCCNC(=O)c2ccc(I)cc2)cn1	inactive	99%	–
CCc1nccn1CCCNC(=O)c1ccc(Cl)cc1	inactive	32%	–
O=C(O)c1ccccc1C(=O)NCCCn1ccnc1	inactive	82%	–

SMILES	Activity [1]	inhibition [2]	Activity [3]
Cc1cn(CCCNC(=O)c2cccc(Br)c2)cn1	inactive	93%	–
O=C(NCCCCCCCCn1ccnc1)c1ccc(Br)cc1	–	100%	–
CC(CCNC(=O)c1ccc(C(F)(F)F)cc1)n1ccnc1 (configuration not stated)	inactive	94%	–
O=C(NCCCn1cncn1)c1ccc(F)cc1	inactive	67%	–
O=C(NCCCn1cncn1)c1cccc(Cl)c1	inactive	86%	–
O=C(/C=C/c1ccc(Cl)cc1)NCCCn1cncn1	inactive	47%	–
O=C(NCCCn1cncn1)c1ccccc1-c1ccccc1	inactive	65%	–
O=C(NC/C=C/Cn1ccnc1)c1ccc(C(F)(F)F)cc1 (stereo in doubt; 53)	inactive	93%	–
O=C(NCCCn1ccnc1)c1ccccc1	inactive	96%	–
COc1ccc(C(=O)NCCCn2ccnc2)cc1	inactive	89%	–
O=C(NCCCn1cncn1)c1ccc(C(=O)c2ccccc2)cc1	inactive	65%	–
O=C(NCCCn1cncn1)c1ccccc1F	inactive	25%	–
O=C(NCCn1cncn1)c1ccc(Br)cc1	inactive	0%	–
N#Cc1ccc(C(=O)NCCCn2ccnc2)cc1	inactive	91%	–
O=C(NCCCn1cncn1)c1cccc([N+](=O)[O-])c1	inactive	72%	–
O=C(Cc1ccc(F)cc1)NCCCn1ccnc1	inactive	33%	–
CC(CCNC(=O)c1ccc(Cl)cc1)n1ccnc1 (configuration not stated)	inactive	96%	–
CC(=O)Nc1ccc(C(=O)NCCCn2cncn2)cc1	inactive	75%	–
O=C(NCCCn1ccnc1)c1ccc(F)cc1	inactive	87%	–
O=C(NCCCCCn1cncn1)c1ccc(Cl)cc1	inactive	79%	–
O=C(O)c1ccc(OCCn2ccnc2)cc1	–	98%	–

SMILES	Activity [1]	inhibition [2]	Activity [3]
O=C(NCCCCn1cncn1)c1cccc(Cl)c1	inactive	87%	–
O=C(NCCCn1ccnc1)C1CC1c1ccccc1 (configuration not stated)	inactive	100%	–
CCCCOc1ccc(C(=O)NCCCn2cncn2)cc1	inactive	71%	–
O=C(Cc1cccc(Cl)c1)NCCCn1cncn1	inactive	0%	–
CCCCOc1ccc(C(=O)NCCCn2ccnc2)cc1	inactive	75%	–
CS(=O)(=O)c1ccc(C(=O)NCCCn2ccnc2)cc1	inactive	80%	–
O=C(NCCCn1ccnc1)c1cccc(F)c1	inactive	96%	–
O=C(NCCCn1cncn1)c1ccc(Cl)cc1	inactive	16%	–
COc1cc(C(=O)NCCCn2ccnc2)cc(OC)c1OC	inactive	100%	–
O=C(NC/C=C/Cn1ccnc1)c1ccc(Cl)cc1 (stereo in doubt; 51)	inactive	100%	–
CC(=O)c1ccc(C(=O)NCCCn2ccnc2)cc1	inactive	90%	–
O=C(NCCCn1ccnc1)c1ccccc1F	inactive	84%	–
O=C(NCCCCn1cncn1)c1ccc(Br)cc1	inactive	88%	–
O=C(NCCCn1ccnc1)c1ccc(-c2ccccc2)cc1	inactive	100%	–
O=C(NCCCn1ccnc1)c1ccc(C(=O)c2ccccc2)cc1	inactive	100%	–
O=C(NCCCn1ccnc1)c1ccc(Cl)c(Cl)c1	inactive	93%	–
O=C(NCCCCCn1cncn1)c1ccc(Br)cc1	inactive	81%	–
O=C(NCCn1ccnc1)c1ccc(Cl)c(Cl)c1	inactive	59%	–
O=C(NC/C=C/Cn1ccnc1)c1ccc(C(F)(F)F)cc1 (stereo in doubt; 54)	inactive	95%	–
Cc1nccn1CCCNC(=O)c1cccc(Br)c1	inactive	64%	–
CC(CCNC(=O)c1ccc(Br)cc1)n1ccnc1 (configuration not stated)	inactive	91%	–

SMILES	Activity [1]	inhibition [2]	Activity [3]
O=C(NCCCn1cncn1)c1ccc(Br)cc1	inactive	40%	–
O=C(NCCCCn1cncn1)c1ccc(Cl)c(Cl)c1	inactive	82%	–
O=C(NCCCCn1ccnc1)c1ccccc1	inactive	91%	–
O=C(NCCCCn1ccnc1)c1ccc(Cl)c(Cl)c1	inactive	100%	–
CCNc1ccccc1C(=O)NCCCn1ccnc1	inactive	86%	–
O=C(NCCCCCn1ccnc1)c1ccc(Br)cc1	inactive	100%	–
CC(CNC(=O)c1ccc(Cl)cc1)Cn1ccnc1 (configuration not stated)	inactive	100%	–
O=C(O)c1ccccc1C(=O)NCCCCn1ccnc1	inactive	50%	–
O=C(COc1ccc(Cl)cc1)NCCCn1cncn1	inactive	56%	–
O=C(NC/C=C/Cn1ccnc1)c1ccc(Cl)cc1 (stereo in doubt; 52)	inactive	91%	–
O=C(COc1ccc(Cl)cc1)NCCCn1ccnc1	inactive	85%	–
O=C(O)c1ccccc1C(=O)NCCCn1cncn1	inactive	23%	–
O=C(NCCCCn1cncn1)c1ccc(Cl)cc1	inactive	52%	–
Cc1nccn1CCCNC(=O)c1ccc(Br)cc1	inactive	66%	–
O=C(NCCCCn1cncn1)c1ccc(C(F)(F)F)cc1	inactive	38%	–
CC(CCNC(=O)c1cccc(Cl)c1)n1ccnc1 (configuration not stated)	inactive	93%	–
O=C(NCCCn1ccnc1)c1ccccc1Br	inactive	50%	–
CC(=O)Nc1ccc(C(=O)NCCCn2ccnc2)cc1	inactive	99%	–
O=C(NCCCn1ccnc1)c1ccccc1Cl	inactive	100%	–

Source: ChEMBL document CHEMBL1123157, “Thromboxane synthetase inhibitors and antihypertensive agents. 1. N-[(1H-imidazol-1-yl)alkyl]aryl amides and N-[(1H-1,2,4-triazol-1-yl)alkyl]aryl amides” (J Med Chem, 1986)
